Test results: ChEMBL document CHEMBL1149773, “Synthesis, determination of the lipophilicity, anticancer and antimicrobial properties of some fused 1,2,4-triazole derivatives” (Eur J Med Chem, 2008)
Values after ≈ are worked out from the molar mass of the structure shown. Blank lines part the entries; values can stand above or below the compound they belong to.

Tests used:
Staphylococcus aureus [1] = assay: Antimicrobial activity against Staphylococcus aureus ATCC 25923 after 24 hrs by microdilution assay; assay type: functional; details: ATCC 25923, 24 h
Pseudomonas aeruginosa [2] = assay: Antimicrobial activity against Pseudomonas aeruginosa ATCC 27853 after 24 hrs by microdilution assay; assay type: functional; details: ATCC 27853, 24 h
[3] = Lipophilicity, log kw in acetonitrile aqueous system at pH 3.5; assay type: physicochemical
Procedure, shortened: (§1)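 RP-HPLC on an octadecyl silica column (150 × 4.6 mm, 5 µm) at 22 ± 1 °C, flow 1.0 mL min⁻¹, UV detection at 254 nm. Mobile phase was methanol, acetonitrile or dioxane with water and 0.01 M phosphate buffer pH 3.5 containing 0.05 M DEA. log k_W was extrapolated to pure water by regression.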

[4] = Lipophilicity, log kw in dioxane aqueous system at pH 3.5; assay type: physicochemical; details: buffer; procedure, shortened: as §1
[5] = Lipophilicity, log kw in methanol aqueous system at pH 3.5; assay type: physicochemical; procedure, shortened: as §1
Escherichia coli [6] = assay: Antimicrobial activity against Escherichia coli ATCC 25922 at 200 ug/mL by disc-diffusion method; assay type: functional; details: read-out: IZ
Procedure, shortened: (§2)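 Kirby–Bauer disc diffusion: 5 mm paper discs soaked in compound solution in DMSO (100 or 200 µg/mL; reference drugs 200 µg/mL) and laid on inoculated Mueller-Hinton agar (bacteria) or Sabouraud agar (C. albicans, Aspergillus). DMSO discs were the control. Plates ran 24 h at 35 °C. Inhibition zone diameter was scored 0–10 mm R, 11–16 mm I, 17–25 mm S; triplicate.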

Klebsiella aerogenes [7] = assay: Antimicrobial activity against Enterobacter aerogenes at 100 ug/mL by disc-diffusion method; assay type: functional; details: read-out: IZ; procedure, shortened: as §2
Pseudomonas aeruginosa [8] = assay: Antimicrobial activity against Pseudomonas aeruginosa ATCC 27853 at 200 ug/mL by disc-diffusion method; assay type: functional; details: read-out: IZ; procedure, shortened: as §2
Klebsiella aerogenes [9] = assay: Antimicrobial activity against Enterobacter aerogenes at 200 ug/mL by disc-diffusion method; assay type: functional; details: read-out: IZ; procedure, shortened: as §2
Streptococcus pyogenes [10] = assay: Antimicrobial activity against Streptococcus pyogenes at 200 ug/mL by disc-diffusion method; assay type: functional; details: read-out: IZ; procedure, shortened: as §2
Streptococcus pyogenes [11] = assay: Antimicrobial activity against Streptococcus pyogenes at 100 ug/mL by disc-diffusion method; assay type: functional; details: read-out: IZ; procedure, shortened: as §2
Streptococcus agalactiae [12] = assay: Antimicrobial activity against Streptococcus agalactiae at 200 ug/mL by disc-diffusion method; assay type: functional; details: read-out: IZ; procedure, shortened: as §2
Candida albicans [13] = assay: Antimicrobial activity against Candida albicans ATCC 10231 at 100 ug/mL by disc-diffusion method; assay type: functional; details: read-out: IZ; procedure, shortened: as §2
Escherichia coli [14] = assay: Antimicrobial activity against Escherichia coli ATCC 25922 at 100 ug/mL by disc-diffusion method; assay type: functional; details: read-out: IZ; procedure, shortened: as §2
Proteus vulgaris [15] = assay: Antimicrobial activity against Proteus vulgaris at 100 ug/mL by disc-diffusion method; assay type: functional; details: read-out: IZ; procedure, shortened: as §2
Aspergillus sp. [16] = assay: Antimicrobial activity against Aspergillus sp. at 200 ug/mL by disc-diffusion method; assay type: functional; details: read-out: IZ; procedure, shortened: as §2
Pseudomonas aeruginosa [17] = assay: Antimicrobial activity against Pseudomonas aeruginosa ATCC 27853 at 100 ug/mL by disc-diffusion method; assay type: functional; details: read-out: IZ; procedure, shortened: as §2
[18] = test system: Staphylococcus epidermidis; assay: Antimicrobial activity against Staphylococcus epidermidis at 100 ug/mL by disc-diffusion method; assay type: functional; details: read-out: IZ; procedure, shortened: as §2
Candida albicans [19] = assay: Antimicrobial activity against Candida albicans ATCC 10231 at 200 ug/mL by disc-diffusion method; assay type: functional; details: read-out: IZ; procedure, shortened: as §2
Streptococcus agalactiae [20] = assay: Antimicrobial activity against Streptococcus agalactiae at 100 ug/mL by disc-diffusion method; assay type: functional; details: read-out: IZ; procedure, shortened: as §2
Klebsiella pneumoniae [21] = assay: Antimicrobial activity against Klebsiella pneumoniae at 100 ug/mL by disc-diffusion method; assay type: functional; details: read-out: IZ; procedure, shortened: as §2
Staphylococcus aureus [22] = assay: Antimicrobial activity against Staphylococcus aureus ATCC 25923 at 200 ug/mL by disc-diffusion method; assay type: functional; details: read-out: IZ; procedure, shortened: as §2
Klebsiella pneumoniae [23] = assay: Antimicrobial activity against Klebsiella pneumoniae at 200 ug/mL by disc-diffusion method; assay type: functional; details: read-out: IZ; procedure, shortened: as §2
Aspergillus sp. [24] = assay: Antimicrobial activity against Aspergillus sp. at 100 ug/mL by disc-diffusion method; assay type: functional; details: read-out: IZ; procedure, shortened: as §2
Staphylococcus aureus [25] = assay: Antimicrobial activity against Staphylococcus aureus ATCC 25923 at 100 ug/mL by disc-diffusion method; assay type: functional; details: read-out: IZ; procedure, shortened: as §2
Proteus vulgaris [26] = assay: Antimicrobial activity against Proteus vulgaris at 200 ug/mL by disc-diffusion method; assay type: functional; details: read-out: IZ; procedure, shortened: as §2
[27] = test system: Staphylococcus epidermidis; assay: Antimicrobial activity against Staphylococcus epidermidis at 200 ug/mL by disc-diffusion method; assay type: functional; details: read-out: IZ; procedure, shortened: as §2
[28] = Antiproliferative activity against human RPMI cells assessed as cell viability at 100 uM by MTT assay; assay type: functional; details: read-out: Activity
Procedure, shortened: (§3)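 Log-phase cells, kept in supplemented RPMI 1640 (HSF in DMEM/10% FBS) at 37 °C, 5% CO2, were exposed 24 h to 1, 50 or 100 µM compound from DMSO. They were washed, given 0.5 mg/mL MTT in HEPES buffer pH 7.4 for 45 min at 37 °C, and formazan was dissolved in DMSO and read at 570 nm. Values are % viability versus control from three independent measurements.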

[29] = Antiproliferative activity against human skin fibroblast assessed as cell viability at 1 uM by MTT assay; assay type: cell-based; details: human skin fibroblasts, read-out: Activity; procedure, shortened: as §3
[30] = Antiproliferative activity against human skin fibroblast assessed as cell viability at 50 uM by MTT assay; assay type: cell-based; details: human skin fibroblasts, read-out: Activity
Procedure, shortened: (§4)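 MTT viability assay on primary human skin fibroblasts grown in DMEM with 10% FBS and penicillin/streptomycin. Compounds were dissolved in DMSO and given at 1, 50 or 100 µM for 24 h. Cells were washed in HEPES-buffered medium (pH 7.4) and then given MTT 0.5 mg mL⁻¹ for 45 min at 37 °C. Formazan was dissolved in DMSO and read at 570 nm. Viability is % of control; three independent measurements.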

[31] = Antiproliferative activity against human RPMI cells assessed as cell viability at 1 uM by MTT assay; assay type: functional; details: read-out: Activity; procedure, shortened: as §3
HeLa [32] = assay: Antiproliferative activity against human HeLa cells assessed as cell viability at 100 uM by MTT assay; assay type: functional; details: read-out: Activity; procedure, shortened: as §3
HeLa [33] = assay: Antiproliferative activity against human HeLa cells assessed as cell viability at 50 uM by MTT assay; assay type: functional; details: read-out: Activity; procedure, shortened: as §3
[34] = Antiproliferative activity against human RPMI cells assessed as cell viability at 50 uM by MTT assay; assay type: functional; details: read-out: Activity; procedure, shortened: as §3
[35] = Antiproliferative activity against human skin fibroblast assessed as cell viability at 100 uM by MTT assay; assay type: cell-based; details: human skin fibroblasts, read-out: Activity; procedure, shortened: as §4
HeLa [36] = assay: Antiproliferative activity against human HeLa cells assessed as cell viability at 1 uM by MTT assay; assay type: functional; details: read-out: Activity; procedure, shortened: as §3

Structure (SMILES): Clc1ccc(N2CCn3cnnc32)cc1Cl
logKw [3]: 2.11 | logKw [4]: 2.49 | logKw [5]: 2.92

Structure (SMILES): COc1ccc(N2CCn3cnnc32)cc1
viability at 100 µM [28]: 91.3% | viability at 1 µM [29]: 105% | viability at 50 µM [30]: 95.2% | viability at 1 µM [31]: 102% | logKw [3]: 1.56 | viability at 100 µM (HeLa [32]): 80.6% | logKw [4]: 1.22 | viability at 50 µM (HeLa [33]): 91.7% | logKw [5]: 1.87 | viability at 50 µM [34]: 96.5% | viability at 100 µM [35]: 89.3% | viability at 1 µM (HeLa [36]): 93%

Structure (SMILES): c1ccc(OCc2nnc3n2CCN3c2ccccc2)cc1
viability at 100 µM [28]: 101% | viability at 1 µM [29]: 91.7% | viability at 50 µM [30]: 87.6% | viability at 1 µM [31]: 104% | logKw [3]: 1.37 | viability at 100 µM (HeLa [32]): 70.3% | logKw [4]: 1.78 | viability at 50 µM (HeLa [33]): 71.1% | logKw [5]: 1.62 | viability at 50 µM [34]: 99% | viability at 100 µM [35]: 83% | viability at 1 µM (HeLa [36]): 85.3%

Structure (SMILES): c1ccc(N2CCn3cnnc32)cc1
viability at 100 µM [28]: 97.6% | viability at 1 µM [29]: 97.6% | viability at 50 µM [30]: 89.5% | viability at 1 µM [31]: 99.3% | logKw [3]: 1.37 | viability at 100 µM (HeLa [32]): 72.8% | logKw [4]: 1.16 | viability at 50 µM (HeLa [33]): 75.4% | logKw [5]: 1.62 | viability at 50 µM [34]: 102% | viability at 100 µM [35]: 85.6% | viability at 1 µM (HeLa [36]): 73.2%

Second part, led by results:

MIC (Staphylococcus aureus [1]): 12.4 µM (≈ 4.01 µg/mL) | MIC (Pseudomonas aeruginosa [2]): > 387 µM
Structure (SMILES): O=C(N[C@H](CO)[C@H](O)c1ccc([N+](=O)[O-])cc1)C(Cl)Cl [CHLORAMPHENICOL]

logKw [3]: 3.32 | MIC (Pseudomonas aeruginosa [2]): 36.3 µM (≈ 15.6 µg/mL) | logKw [4]: 4.61 | logKw [5]: 6
Structure (SMILES): Clc1ccc(OCc2nnc3n2CCN3c2ccc(Cl)c(Cl)c2)c(Cl)c1
zone of inhibition at 200 µg/mL (Escherichia coli [6]): 0 mm | zone of inhibition at 100 µg/mL (Klebsiella aerogenes [7]): 0 mm | zone of inhibition at 200 µg/mL (Pseudomonas aeruginosa [8]): 17 mm | zone of inhibition at 200 µg/mL (Klebsiella aerogenes [9]): 11 mm | zone of inhibition at 200 µg/mL (Streptococcus pyogenes [10]): 0 mm | zone of inhibition at 100 µg/mL (Streptococcus pyogenes [11]): 0 mm | zone of inhibition at 200 µg/mL (Streptococcus agalactiae [12]): 0 mm | zone of inhibition at 100 µg/mL (Candida albicans [13]): 0 mm | zone of inhibition at 100 µg/mL (Escherichia coli [14]): 0 mm | zone of inhibition at 100 µg/mL (Proteus vulgaris [15]): 11 mm | zone of inhibition at 200 µg/mL (Aspergillus sp. [16]): 0 mm | zone of inhibition at 100 µg/mL (Pseudomonas aeruginosa [17]): 11 mm | zone of inhibition at 100 µg/mL [18]: 0 mm | zone of inhibition at 200 µg/mL (Candida albicans [19]): 0 mm | zone of inhibition at 100 µg/mL (Streptococcus agalactiae [20]): 0 mm | zone of inhibition at 100 µg/mL (Klebsiella pneumoniae [21]): 0 mm | zone of inhibition at 200 µg/mL (Staphylococcus aureus [22]): 0 mm | zone of inhibition at 200 µg/mL (Klebsiella pneumoniae [23]): 11 mm | zone of inhibition at 100 µg/mL (Aspergillus sp. [24]): 0 mm | zone of inhibition at 100 µg/mL (Staphylococcus aureus [25]): 0 mm | zone of inhibition at 200 µg/mL (Proteus vulgaris [26]): 17 mm | zone of inhibition at 200 µg/mL [27]: 0 mm

logKw [3]: 3.7 | logKw [4]: 3.87 | logKw [5]: 4.61
Structure (SMILES): Cc1cc(Cl)ccc1OCc1nnc2n1CCN2c1ccc(Cl)cc1
viability at 100 µM [28]: 31.1% | viability at 1 µM [29]: 79.5% | viability at 50 µM [30]: 74% | viability at 1 µM [31]: 46.4% | viability at 100 µM (HeLa [32]): 71% | viability at 50 µM (HeLa [33]): 71.8% | viability at 50 µM [34]: 32.4% | viability at 100 µM [35]: 71% | viability at 1 µM (HeLa [36]): 92.1%
